Source: the array DNA melting data of Ke et al. (doi:10.1101/2024.01.08.574731)

Key:
[1] = folding enthalpy; higher = less favourable; fluorescence melt of hairpins on a sequencing array, two-state fit; settings: sodium 0.088 M
Summary of the method: (§1)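 Cy3 fluorescence of library hairpins on a sequenced MiSeq flow cell, with annealed Cy3 and quencher oligos, was imaged in 50 mM Na-HEPES pH 8.0, 25 mM NaCl in 2.5 °C steps up to 60 °C. Signals were normalised to pre-quench Cy3 and to control variants. Melting temperature and folding enthalpy came from bootstrapped two-state fits, inverse-variance combined over four replicates. Fitted temperatures were raised by 9.35 °C to match UV melts.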

[2] = melting temperature; fluorescence melt of hairpins on a sequencing array, two-state fit, raised by 9.35 °C to match UV melts; settings: sodium 0.088 M
Summary of the method: as §1

Row | Sequence | folding enthalpy [1] [kcal/mol] | Tm [2] [°C]
1 | GATCCACAGTGGATC ((((((...)))))) | -40.5 | 49.7
2 | GAGGTGGGAAACCACCCC (.(((((....))))).) | -10.7 | 44.6
3 | GCGTCGGGAAACCAACGC ((((.((....)).)))) | -41.5 | 51.5
4 | GATTAAGAAATTAATC ((((((....)))))) | -14.9 | 30.4
5 | GCAGCCGAAAGGCTATGC ((((((....)))..))) | -14 | 47.4
6 | GATCGTAGGTACGATC ((((((....)))))) | -38.9 | 55.8
7 | GATCCTCTAAGGATC ((((((...)))))) | -33.3 | 54.3
8 | GATCCCTTAAGGGATC ((((((....)))))) | -39.4 | 65.6
9 | GCCCACCGAAAGGTAGGC (((.(((....))).))) | -38 | 55.5
10 | GTGCCACCGAAAGGTCAC (((..(((....)))))) | -9.49 | 50.5
11 | GTTGTAGGAAACCACAAC (((((.(....).))))) | -32.5 | 39.9
12 | GGGTAGGCGAAAGCCCCC (((..(((....)))))) | -16.9 | 53
13 | GATCCTTATTAGGATC ((((((....)))))) | -37.8 | 51.7
14 | GGCCTCGAAAGAGGTGCC ((((((....)))..))) | -13.2 | 47.6
15 | GTCGCTGGAAACAGCAAC ((.((((....)))).)) | -15 | 41.7
16 | GTAGGAGGAAACCCCTAC (((((.(....).))))) | -32.4 | 38.3
17 | GATCATTCAAATGATC ((((((....)))))) | -34 | 47.3
18 | GATCCGCCTCCGGATC ((((((....)))))) | -34.5 | 56.1
19 | CGTACGGAAACGTACACG ((((((....)))..))) | -11.5 | 39.9
20 | GATCTTAGTTAAGATC ((((((....)))))) | -34.9 | 44.1
21 | GTGGTCGAAAGACGCCAC ((((((....)))..))) | -15.9 | 39.6
22 | GTACTCACGAAAGTGTAC (((..(((....)))))) | -11 | 31.9
23 | GCCCGCGAAAGCGAAGGC ((((((....)))..))) | -24.8 | 63.3

Row | Sequence | folding enthalpy [1] [kcal/mol] | Tm [2] [°C]
24 | GCCAGGACGAAAGTCGGC (((..(((....)))))) | -27.3 | 52.6
25 | GGAGGATCGAAAGATTCC (((..(((....)))))) | -19.1 | 28.4
26 | GCGGTCTTCCGC ((((....)))) | -23.6 | 59.1
27 | GCTCAACCGAAAGGTAGC (((..(((....)))))) | -18.4 | 39.4
28 | GATCCTGGTAGGATC ((((((...)))))) | -32.6 | 54.6
29 | GGGGCCTCGAAAGAGCCC (((..(((....)))))) | -23.8 | 56.8
30 | GCTACGCGAAAGCGCAGC (((.(((....))).))) | -32.5 | 55.7
31 | GTTATCACGAAAGTGAAC (((..(((....)))))) | -10.2 | 28.5
32 | GTTCCGGGAAACCGGGAC ((.((((....)))).)) | -35.5 | 57.4
33 | GACCTTACGAAAGTAGTC (((..(((....)))))) | -11 | 25.2
34 | GGGGCCGAAAGGCAGCCC ((((((....)))..))) | -14.6 | 54
35 | GCTTGCGGAAACGTGAGC (((..((....))..))) | -31.5 | 46.5
36 | GACACCGAAAGGTCAGTC ((((((....)))..))) | -12.5 | 35.9
37 | GATCGATAGCTCGATC ((((((....)))))) | -41.9 | 49.6
38 | GATCCAGAAGTGGATC ((((((....)))))) | -35.5 | 52.1
39 | GGTGGTCGAAAGACAACC (((.(((....))).))) | -39.2 | 55.6
40 | GGCACTGGAAACAGCACC ((..(((....)))..)) | -9.94 | 23.5
41 | CGCACGGAAACGTCGCG ((((((....))).))) | -35.8 | 51.1
42 | GTGACCGAAAGGTCCAC ((((((....))).))) | -11.3 | 47.1
43 | GAGCTCGGAAACGAACTC (((.(((....))).))) | -28.6 | 44.9
44 | GGCAGTTCGAAAGAAGCC (((..(((....)))))) | -16.3 | 34.5
45 | GCTTTTGGAAACAAAGGC ((.((((....)))).)) | -28.9 | 43
46 | GGATTGACGAAAGTCTCC (((..(((....)))))) | -13.7 | 28.4

Row | Sequence | folding enthalpy [1] [kcal/mol] | Tm [2] [°C]
47 | TCCTGGAAACAGGA (((((....))))) | -18.4 | 45.5
48 | GGTGGTCCGAAAGGAACC (((..(((....)))))) | -14.1 | 48.9
49 | GCAAGGCGAAAGCCGAGC ((..(((....)))..)) | -29.1 | 65
50 | GTCGAACGAAAGTTGAC (((.(((....)))))) | -23.4 | 46.3
51 | GGTAACGAAAGTTTAACC ((((((....)))..))) | -15.7 | 33.8
52 | GCCCAAGAAATTGGGC ((((((....)))))) | -33.3 | 63.1
53 | GATCCAGTATGGATC ((((((...)))))) | -39.8 | 60.1
54 | GCGTAGCGAAAGCAATGC ((.(.((....)).).)) | -7.98 | 35.8
55 | GCCGAGCGAAAGCGCTGC ((.(.((....)).).)) | -12.4 | 45.6
56 | GCTCAGCGAAAGCAGTGC ((.(.((....)).).)) | -13.2 | 44.4
57 | GCGTGTGGAAACACGTGC ((..(((....)))..)) | -19.1 | 63.1
58 | GAAAGCGAAAGCTCATTC ((((((....)))..))) | -8.68 | 23.9
59 | GTGGATCGAAAGATACAC (((.(((....))).))) | -44.2 | 55.9
60 | GATCTGTCGGCAGATC ((((((....)))))) | -45.6 | 51.1
61 | CGGGCGGAAACGCGCCG ((((((....))).))) | -16.6 | 55.5
62 | GTAGCCGAAAGGCGTAC ((((((....))).))) | -15.7 | 57.5
63 | GTCGAAGAAATTCGAC ((((((....)))))) | -35.6 | 56.2
64 | GTGGCCGGAAACGACCAC ((((.((....)).)))) | -40.3 | 56.5
65 | GCGTGCGGAAACGCGTGC ((..(((....)))..)) | -27.6 | 53.5
66 | GACTCTGGAAACAGAGCC (.(((((....))))).) | -18.3 | 43
67 | GCTACGCGAAAGCAAAGC (((..((....))..))) | -13.2 | 44.1
68 | GATCATTTGCATGATC ((((((....)))))) | -34.4 | 46.4
69 | GCCTCACGAAAGTGTGGC (((.(((....))).))) | -43.5 | 63.5

Row | Sequence | folding enthalpy [1] [kcal/mol] | Tm [2] [°C]
70 | GATCCGGCGCGGATC ((((((...)))))) | -37.1 | 59.3
71 | GATCGAAAAATCGATC ((((((....)))))) | -25.5 | 43.9
72 | GATCCGGGTGCGGATC ((((((....)))))) | -41 | 63.2
73 | GATCAGCAGCCTGATC ((((((....)))))) | -36.5 | 48.7
74 | GGCTAAGGAAACTTAGTC (.(((((....))))).) | -36.7 | 42.4
75 | GCATAGCGAAAGCTCGGC ((..(((....)))..)) | -16.2 | 36.5
76 | GCGGTAGACCGC ((((....)))) | -25.7 | 60.8
77 | GCCGCTCGAAAGAGAGGC (((.(((....))).))) | -40 | 67.1
78 | GATCAGGACCCTGATC ((((((....)))))) | -39.6 | 54.4
79 | GTCCGACGAAAGTCTGAC (((.(((....))).))) | -27.1 | 49.1
80 | GCCATCGGAAACGATAGC ((.((((....)))).)) | -21.6 | 45
81 | GCAAGGCGAAAGCCCAGC ((..(((....)))..)) | -13.1 | 45.9
82 | GGCTTTGGAAACAAGGTC (.(.(((....))).).) | -13.9 | 32.2
83 | GCCGGGCGAAAGCGCTGC ((.(.((....)).).)) | -20.3 | 43
84 | GCGAAGAATCGC ((((....)))) | -11.4 | 50.2
85 | GATCTGAAGCAGATC ((((((...)))))) | -27.9 | 45.7
86 | GAGAGCGAAAGCTACTC ((((((....))).))) | -14.5 | 43.7
87 | GCATGGCGAAAGCAAGGC ((.(.((....)).).)) | -17.2 | 49.5
88 | GCAAGCGAAAGCTAATGC ((((((....)))..))) | -15.5 | 39.4
89 | GCGCCTCCGAAAGGACGC (((..(((....)))))) | -25.2 | 50.1
90 | GCGACGCGAAAGCTTTGC ((.(.((....)).).)) | -18.6 | 44.7
91 | GACTGGACGAAAGTCGTC (((..(((....)))))) | -12.4 | 46.8
92 | GCGCAGGGAAACCTGTGC ((.((((....)))).)) | -28 | 57.7
